Test results taken from ChEMBL document CHEMBL4270573, “Novel nicotinoyl pyrazoline derivates bearing N-methyl indole moiety as antitumor agents: Design, synthesis and evaluation” (Eur J Med Chem, 2018).
Calls of active or inactive are those of the source. No cut-off for these calls is given here.

How the values were obtained:
MCF7 = assay: Growth inhibition of human MCF7 cells after 48 hrs by MTT assay; format: functional; details: MCF7, 48 h
How it was run: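 Proliferation read-out; GI50 taken as the concentration giving 50% reduction of cancer cell proliferation.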

[1] = Cytotoxicity against HEK293T cells assessed as reduction in cell viability after 48 hrs by MTT assay; format: cell-based, HEK-293T; details: human
HeLa [2] = assay: Cell cycle arrest in human HeLa cells assessed as accumulation at G2/M phase at 0.040 uM after 24 hrs by propidium iodide staining based flow cytometric analysis (reference value: 17.72%); format: functional
How it was run: (§1)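 HepG2 and HeLa cells were exposed to 0, 0.020, 0.040, 0.060, 0.080 or 0.10 µM for 6, 12 or 24 h. DNA content was stained with propidium iodide and analysed by flow cytometry to give the percentage of cells in G0/G1, S and G2/M phases; sub-G1 cells were also recorded.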

HeLa [3] = assay: Cell cycle arrest in human HeLa cells assessed as accumulation at S phase at 0.060 uM after 24 hrs by propidium iodide staining based flow cytometric analysis (reference value: 17.46%); format: functional; how it was run: as §1
HeLa [4] = assay: Cell cycle arrest in human HeLa cells assessed as accumulation at S phase at 0.080 uM after 24 hrs by propidium iodide staining based flow cytometric analysis (reference value: 17.46%); format: functional; how it was run: as §1
HeLa [5] = assay: Cell cycle arrest in human HeLa cells assessed as accumulation at G2/M phase at 0.10 uM after 24 hrs by propidium iodide staining based flow cytometric analysis (reference value: 17.72%); format: functional; how it was run: as §1
HepG2 [6] = assay: Cell cycle arrest in human HepG2 cells assessed as accumulation at S phase at 0.040 uM after 24 hrs by propidium iodide staining based flow cytometric analysis (reference value: 20.40%); format: functional; how it was run: as §1
HepG2 [7] = assay: Cell cycle arrest in human HepG2 cells assessed as accumulation at G2/M phase at 0.040 uM after 24 hrs by propidium iodide staining based flow cytometric analysis (reference value: 20.17%); format: functional; how it was run: as §1
HepG2 [8] = assay: Cell cycle arrest in human HepG2 cells assessed as accumulation at S phase at 0.10 uM after 24 hrs by propidium iodide staining based flow cytometric analysis (reference value: 20.40%); format: functional; how it was run: as §1
HepG2 [9] = assay: Cell cycle arrest in human HepG2 cells assessed as accumulation at G2/M phase at 0.10 uM after 24 hrs by propidium iodide staining based flow cytometric analysis (reference value: 20.17%); format: functional; how it was run: as §1
HeLa [10] = assay: Induction of apoptosis in human HeLa cells assessed as early apoptotic cells at 0.080 uM after 24 hrs by Annexin V-FITC/propidium iodide staining based flow cytometric analysis (reference value: 6.17%); format: functional
How it was run: (§2)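 HepG2 and HeLa cells were exposed to 0, 0.02, 0.040, 0.060, 0.080 and 0.10 µM for 6, 12 and 24 h. Cells were double-stained with Annexin V-FITC/PI and read by flow cytometry. Apoptotic rate was the percentage of FITC-positive cells, counting early plus late apoptotic.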

HeLa [11] = assay: Induction of apoptosis in human HeLa cells assessed as viable cells at 0.080 uM after 24 hrs by Annexin V-FITC/propidium iodide staining based flow cytometric analysis (reference value: 88.6%); format: functional; details: read-out: Activity; how it was run: as §2
HepG2 [12] = assay: Induction of apoptosis in human HepG2 cells assessed as early apoptotic cells at 0.020 uM after 24 hrs by Annexin V-FITC/propidium iodide staining based flow cytometric analysis (reference value: 2.31%); format: functional; how it was run: as §2
HepG2 [13] = assay: Induction of apoptosis in human HepG2 cells assessed as necrotic cells at 0.020 uM after 24 hrs by Annexin V-FITC/propidium iodide staining based flow cytometric analysis (reference value: 0.270%); format: functional; how it was run: as §2
HepG2 [14] = assay: Induction of apoptosis in human HepG2 cells assessed as early apoptotic cells at 0.060 uM after 24 hrs by Annexin V-FITC/propidium iodide staining based flow cytometric analysis (reference value: 2.31%); format: functional; how it was run: as §2
HepG2 [15] = assay: Induction of apoptosis in human HepG2 cells assessed as late apoptotic cells at 0.080 uM after 24 hrs by Annexin V-FITC/propidium iodide staining based flow cytometric analysis (reference value: 2.93%); format: functional; how it was run: as §2
HepG2 [16] = assay: Induction of apoptosis in human HepG2 cells assessed as necrotic cells at 0.080 uM after 24 hrs by Annexin V-FITC/propidium iodide staining based flow cytometric analysis (reference value: 0.270%); format: functional; how it was run: as §2
HepG2 [17] = assay: Induction of apoptosis in human HepG2 cells assessed as viable cells at 0.080 uM after 24 hrs by Annexin V-FITC/propidium iodide staining based flow cytometric analysis (reference value: 94.5%); format: functional; details: HepG2, 24 h, read-out: Activity; how it was run: as §2
HepG2 [18] = assay: Induction of apoptosis in human HepG2 cells assessed as early apoptotic cells at 0.10 uM after 24 hrs by Annexin V-FITC/propidium iodide staining based flow cytometric analysis (reference value: 2.31%); format: functional; how it was run: as §2
HepG2 [19] = assay: Induction of apoptosis in human HepG2 cells assessed as viable cells at 0.10 uM after 24 hrs by Annexin V-FITC/propidium iodide staining based flow cytometric analysis (reference value: 94.5%); format: functional; details: HepG2, 24 h, read-out: Activity; how it was run: as §2
HeLa [20] = assay: Antitumor activity against human HeLa cells xenografted in nude mouse assessed as tumor weight at 10 mg/kg, ip after 14 days (reference value: 1.54 g); format: functional
Mus musculus [21] = assay: Toxicity in nude mouse xenografted with human HeLa cells assessed as change in mouse heart weight at 10 to 20 mg/kg, ip after 14 days; format: organism-based; details: in vivo, 336 h
Mus musculus [22] = assay: Toxicity in nude mouse xenografted with human HeLa cells assessed as change in mouse liver weight at 10 to 20 mg/kg, ip after 14 days; format: organism-based; details: in vivo, 336 h
[23] = Selectivity index, ratio of CC50 for HEK293T cells to GI50 for human HeLa cells; format: toxicity; details: HEK293T cells and HeLa cells, read-out: Selectivity Index
How it was run: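 Ratio CC50/GI50: CC50 is the concentration reducing non-tumour 293T cell proliferation by 50%; GI50 is the concentration reducing cancer cell proliferation by 50%.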

Tubulin (Homo sapiens) = Tubulin (Homo sapiens) (UniProt P68371+Q9H4B7+P0DPH7+P68366+Q13509+Q71U36+P04350+Q3ZCM7+P07437+P68363+Q9BQE3+Q6PEY2+Q13885+Q9BVA1+Q9BUF5); assay: Inhibition of tubulin polymerization in human HepG2 cells assessed as multinucleated cell formation at 0.04 to 0.1 uM after 12 hrs by DAPI staining based immunofluorescence confocal laser scanning microscopic analysis
Mus musculus [24] = assay: Toxicity in nude mouse xenografted with human HeLa cells assessed as edema in spleen at 10 to 20 mg/kg, ip after 14 days by hematoxylin and eosin staining based microscopic analysis; format: organism-based; details: in vivo, 336 h
Mus musculus [25] = assay: Nephrotoxicity in nude mouse xenografted with human HeLa cells assessed as necrosis in kidney at 10 to 20 mg/kg, ip after 14 days by hematoxylin and eosin staining based microscopic analysis; format: toxicity, organism-based; details: in vivo, 336 h
Mus musculus [26] = assay: Hepatotoxicity in nude mouse xenografted with human HeLa cells assessed as morphological changes in liver cells at 10 to 20 mg/kg, ip after 14 days by hematoxylin and eosin staining based microscopic analysis; format: toxicity, organism-based; details: in vivo, 336 h
How it was run: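 HeLa xenograft nude mice with tumours near 100 mm³, randomised to four groups of 28 mice in total. Dosing was intraperitoneal: vehicle, CA-4 10 mg/kg, or test compound at 10 or 20 mg/kg, continued for 14 days. Heart, liver, kidney and spleen were then H&E-stained and examined for inflammatory infiltration, edema, necrosis and cell morphology.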

GI50 (MCF7): 90 nM | inhibition (Tubulin (Homo sapiens)): Active
SMILES: COc1cccc(C2=NN(C(=O)c3ccc(C)nc3)C(c3cn(C)c4ccc(OC)cc34)C2)c1 (stereo not drawn)
CC50 at 48 h [1]: > 300000 nM | Activity (HeLa [2]): 27.81% | Activity (HeLa [3]): 16.47% | Activity (HeLa [4]): 9.17% | Activity (HeLa [5]): 61.12% | Activity (HepG2 [6]): 21.59% | Activity (HepG2 [7]): 30.26% | Activity (HepG2 [8]): 27.64% | Activity (HepG2 [9]): 51.22% | Activity (HeLa [10]): 30.2% | viability at 0.08 µM (HeLa [11]): 61.8% | Activity (HepG2 [12]): 3.18% | Activity (HepG2 [13]): 0.771% | Activity (HepG2 [14]): 7.94% | Activity (HepG2 [15]): 6.01% | Activity (HepG2 [16]): 2.95% | viability at 0.08 µM (HepG2 [17]): 81.4% | Activity (HepG2 [18]): 18.5% | viability at 0.1 µM (HepG2 [19]): 70.7% | Activity (HeLa [20]): 0.91 g | Activity (Mus musculus [21]): Non-Toxic | Activity (Mus musculus [22]): Non-Toxic | selectivity ratio [23]: 3 to 10 | Activity (Mus musculus [24]): Non-Toxic | Activity (Mus musculus [25]): Non-Toxic | Activity (Mus musculus [26]): Non-Toxic
